# CHT inh: inhibitors of human choline transporter CHT | Q9GZV3 | CHT-expressing cells, membrane potential dye, choline response; hits give low values | B-score at 10 µM | 310,000 compounds, 0.86% hits | AID 488975;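 active means B-score over 3 SD under the library average, and starting fluorescence ratio not unusually high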;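 further: choline stimulus applied at its EC90 after an EC20 pre-addition; B-score computed on integrated fluorescence ratio after choline addition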
# Target sequence (Q9GZV3 whole entry, looked up): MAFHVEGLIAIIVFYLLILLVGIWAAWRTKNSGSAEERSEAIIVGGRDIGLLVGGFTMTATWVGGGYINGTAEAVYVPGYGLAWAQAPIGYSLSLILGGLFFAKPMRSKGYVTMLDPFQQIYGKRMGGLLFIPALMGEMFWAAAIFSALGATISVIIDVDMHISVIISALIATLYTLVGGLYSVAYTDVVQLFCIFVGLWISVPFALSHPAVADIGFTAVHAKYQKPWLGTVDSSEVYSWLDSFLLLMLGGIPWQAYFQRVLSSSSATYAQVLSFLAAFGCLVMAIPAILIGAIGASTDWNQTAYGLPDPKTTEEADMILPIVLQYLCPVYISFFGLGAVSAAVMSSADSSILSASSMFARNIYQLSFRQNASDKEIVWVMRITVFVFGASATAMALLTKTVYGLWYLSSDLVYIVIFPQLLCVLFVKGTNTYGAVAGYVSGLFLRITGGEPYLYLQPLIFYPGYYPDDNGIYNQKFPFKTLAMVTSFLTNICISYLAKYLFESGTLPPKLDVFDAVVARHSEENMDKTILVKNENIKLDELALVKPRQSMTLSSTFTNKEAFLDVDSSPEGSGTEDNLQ
# CHT allo act: human CHT allosteric activation; Q9GZV3; CHT-expressing cells, membrane potential dye, choline EC20; hits give high values; LV-AA mutant CHT in HEK293 cells; B-score at 10 µM; 310,000 compounds, 0.49% hits; AID 488977;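 active means initial fluorescence not abnormally high and integrated response B-score, plate-corrected, over 3 SD above library mean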
# procasp7 counter: counter-screen: procaspase-7 (human) activation. recombinant procaspase-7, Ac-DEVD-pNA absorbance 405 nm; D23A/D198A/D206A triple mutant, cannot self-cleave; scale: DMSO 0, 5 µM enzyme 100. P55210. activation, % at 8.5 µM. 330,000 compounds, 0.093% hits;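 active means percent activation above the screen-wide mean plus 3 SD, cut at about 25% in these data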
#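 System: Uncleavable procaspase-7 mutant enzyme; Amount: 2 µM procaspase-7 mutant as dispensed; Schedule: 1 h compound preincubation, 2 h substrate cleavage, 25 °C; Measured by: 405 nm absorbance of p-nitroaniline; Evaluation: percent activation from buffer-corrected 0–120 min absorbance change; Control set: low DMSO alone, high DMSO plus 5 µM PC-7.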
# proCasp3 act: activates human procaspase-3; P42574; recombinant procaspase-3 D3A, Ac-DEVD-pNA absorbance 405 nm; activation, % at 8.5 µM; 330,000 compounds, 0.11% hits; AID 463141;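 active means activation above the mean of all tested compounds plus 3 SD, cut at about 21% in these data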;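 further: 0% = DMSO alone and 100% = DMSO wells spiked with extra 5 µM PC-3 D3A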
#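 Technique: 405 nm absorbance of p-nitroaniline, reads at 0 and 120 min; Test system: Procaspase-3 D3A mutant; Incubation: 1 h enzyme-compound preincubation, then 2 h substrate reaction, 25 °C; Repeats: singlicate, each compound tested once; Benchmarks: low control DMSO wells, high control DMSO plus 5 µM PC-3 D3A.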
# CHT block conf: human CHT inhibition, confirmatory screen. shares compounds with CHT inh. CHT-expressing cells, choline membrane potential dye; LV-to-AA substituted CHT, HEK293 cells. CHT activity remaining % of control (hits give low values), % at 10 µM. 2,400 compounds, 70% hits. AID 493221;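 active means choline transporter activity left, mean of duplicates at 10 µM, below buffer-only control mean minus 3 SD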;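 further: depolarization triggered by choline at its EC90 following an EC20 pre-addition; 0% = hemicholinium-3 full block and 100% = buffer-only control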
# HEK293 CHT ctr: CHT inhibitor counter-screen hit in parental HEK293 cells | 2,400 compounds, 4% hits | membrane potential dye, choline response; active = decrease or increase beyond buffer ±3SD | AID 493222 | membrane potential ratio readout (active if shifted either direction beyond buffer ±3SD; no single direction) at 10 µM | shares compounds with CHT inh;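 further: parental cells lack the transporter so any hit is non-specific; ratio is peak minus trough fluorescence over baseline after EC90 choline challenge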
# * marks the source's active call; other numbers are inactive results; i = inactive; · = not tested or not shown. The list is not random: actives were taken first. Their share in the collection is about 1.3%.
SMILES,CHT inh,CHT allo act,procasp7 counter,proCasp3 act,CHT block conf,HEK293 CHT ctr
Nc1nc(SCC(=O)N2N=C(c3ccc(Cl)cc3)CC2c2ccco2)n[nH]1 (stereo unspecified),i,i,3,3,·,·
C=CCN1C(c2cccc(C(F)(F)F)c2)=CS/C1=C(/C#N)c1nnc(N2CCOCC2)n1-c1ccccc1,-6*,i,-3,10,i,i
CCOC(=O)c1ccc([N+](=O)[O-])c(CS(=O)(=O)c2ccc(Cl)cc2)c1,i,i,11,2,·,·
CNc1oc(-c2cccs2)nc1C#N,i,i,8,-2,·,·
CC(C)N(C)CCOC(=O)C1COc2ccccc2O1 (stereo unspecified),-6*,i,5,1,7.5%*,i
CC1CCCN(CCCNC(=O)c2nn(C)c3c2CSc2ccccc2-3)C1 (stereo unspecified),-6.2*,i,-8,-1,23%*,i
Cc1c(OCC(=O)NC2CC(C)(C)NC(C)(C)C2)ccc2c3c(c(=O)oc12)CCC3,i,i,9,3,·,·
CN(C(=O)Nc1ccccc1)C1CCCc2ccccc21 (stereo unspecified),i,i,-3,5,·,·
COc1ccc(C(=O)c2ccc(Cl)cc2)cc1,i,i,3,-2,·,·
COc1ccc(C(=O)c2c3ccc(C(F)(F)F)cc3[n+]([O-])n2CCCN)cc1,-6.3*,i,-4,5,22%*,i
O=C(O)CC(NC(=O)C1CCCCC1)c1ccc(OC2CCCC2)cc1 (stereo unspecified),i,i,4,10,·,·
CCCCCN(C(=O)CCC(=O)OCCOc1cccc(C)c1)c1c(N)n(CCCC)c(=O)[nH]c1=O,i,i,9,15,·,·
CCN(CC)S(=O)(=O)c1cc(C(=O)Nc2nncs2)c(Cl)cc1Cl,-9.5*,i,5,4,50%*,i
O=C1C(Cl)=C(NCCCN2CCOCC2)C(=O)N1CCc1ccccc1,i,i,-6,-2,·,·
Cc1cc(C(=O)NNC(=O)C(C)(C)Oc2ccc(Cl)cc2)c(C)o1,·,·,0,-2,·,·
C[C@H](CO)N1C[C@H](C)[C@@H](CN(C)S(=O)(=O)c2ccccc2)Oc2ccc(NC(=O)CCN3CCOCC3)cc2C1=O,·,·,-6,-1,·,·
CC(C)c1ccc(/C=C/c2ccc(=O)n(C)n2)cc1,-6.9*,i,1,-1,i,i
CC1Cc2ccccc2N1C(=O)CN1CCC(n2nnc3cc(C(F)(F)F)ccc32)CC1 (stereo unspecified),i,i,22,-12,·,·
O=C(Nc1ccccc1Br)C1CCCN1S(=O)(=O)c1cccc2nsnc12 (stereo unspecified),-7.9*,i,2,-2,23%*,i
COc1ccc(C2=Nn3c(nnc3C3CCCCC3)SC2)cc1OC,-6.8*,i,-3,-7,52%*,i
O=C(Oc1ccccc1C(=O)N1CCOCC1)c1ccc(F)cc1,-8.2*,i,2,-5,i,i
CCOC(=O)N1CCC(NC(=O)CSCc2cnn(-c3ccccc3)c2-n2cccc2)CC1,-7.3*,i,8,2,i,i
O=S(=O)(NC1CCN(Cc2ccccc2)CC1)c1ccc2ccccc2c1,-5.7*,i,14,1,i,i
Cc1c(NC(=O)/C=C/c2cn(-c3ccccc3)nc2-c2ccccc2)c(=O)n(-c2ccccc2)n1C,-5.7*,i,14,-1,65%*,i
CCN(CC)c1ccc(C2C3CCCCC3(O)CCN2CC(=O)N2CCCCC2)cc1 (stereo unspecified),-5.9*,i,12,3,i,i
SMILES,CHT inh,CHT allo act,procasp7 counter,proCasp3 act,CHT block conf,HEK293 CHT ctr
Cc1ccc(C(C)NC(=S)NCc2ccc(F)cc2)cc1C (stereo unspecified),-5.1*,i,3,2,71%*,i
COc1cc(Br)ccc1NC(=O)c1ccccc1-c1ccccc1C(=O)O,-5.4*,i,8,-5,i,i
CCOC(=O)c1c(C)[nH]c(C(=O)CN2C(=O)NC3(CCCC3)C2=O)c1C,i,i,3,4,·,·
Cc1ccc(-c2csc(NC(=O)c3ccc(F)cc3)c2C(=O)O)cc1,-6.4*,i,-10,-5,53%*,i
CCc1ccccc1NC(=O)C1CCCN(S(=O)(=O)c2ccc3c(c2)CC(C)N3C(C)=O)C1 (stereo unspecified),i,i,-4,4,·,·
CCOc1ccccc1CNC(=O)C1CCCN(c2nnc(C)c3c(C)n(-c4ccccc4)nc23)C1 (stereo unspecified),i,i,-3,0,·,·
Cc1ccc(-c2csc(=Nc3cccnc3)n2CCCn2ccnc2)cc1C,i,i,-9,3,·,·
CC1CN(Cc2ccccc2)c2ccccc2NC1=S (stereo unspecified),i,i,-8,4,·,·
O=C(c1ccc(O)cc1)c1ccc(Cl)cc1,-6*,i,-4,-7,50%*,i
COCCN(C(=O)CSc1nnc(-c2ccc(C)c(C)c2)o1)c1c(N)n(CC(C)C)c(=O)[nH]c1=O,-6.3*,i,10,13,19%*,i
CC1=CC(=O)C(C(C)C)=C/C1=N/OS(=O)(=O)c1ccccc1,-9.6*,i,-1,-6,64%*,i
C1CN(CCN2CCOCC2)CCN1,i,i,-2,-1,·,·
CCOc1ccc(NC(=O)CN(C)C(=O)Cn2cnc3c2c(=O)n(C)c(=O)n3C)cc1OCC,i,i,4,18,·,·
O=C(CCc1ccccc1)NNC(=O)c1ccc(Cl)cc1,i,i,1,3,·,·
O=C(CCc1ccccc1)NNC(=S)NC(=O)c1ccc(Cl)cc1,-5.7*,i,-12,-3,70%*,i
Cc1nc(SCC(=O)NC(=O)NC2CCCCC2)nc(C)c1C,-11*,i,-12,-4,3.3%*,i
CCCN(CC(=O)Nc1ccccc1C)C(=O)c1ccc(S(=O)(=O)N2CCCCCC2)cc1,i,i,-16,1,·,·
C=CCSc1nc(N)c2c3c(sc2n1)CN(C)CC3,i,i,-14,-3,·,·

# Screening results: PubChem BioAssay, several laboratories
